Data as given in ChEMBL document CHEMBL4052595, “Application of Residual Dipolar Couplings and Selective Quantitative NOE to Establish the Structures of Tetranortriterpenoids from Xylocarpus rumphii” (J Nat Prod, 2017).
The source made the active and inactive calls.

Experiments:
Type in all cases: functional, cell-based
BT-549 = assay: Growth inhibition of human BT549 cells at 10^-5 M incubated for 48 hrs by sulforhodamine B assay
In short: (§1)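 Run in the NCI59 one-dose cell-line screen, with each compound tested at a single concentration of 1 × 10−5 M.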

UACC-62 = assay: Growth inhibition of human UACC62 cells at 10^-5 M incubated for 48 hrs by sulforhodamine B assay
In short: (§2)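 Tested at a single concentration of 1 × 10−5 M as part of the NCI59 cell-line one-dose screen.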

UO-31 = assay: Growth inhibition of human UO31 cells at 10^-5 M incubated for 48 hrs by sulforhodamine B assay; in short: as §2
SF-539 = assay: Growth inhibition of human SF539 cells at 10^-5 M incubated for 48 hrs by sulforhodamine B assay; in short: as §1
MDA-MB-231 = assay: Growth inhibition of human MDA-MB-231 cells at 10^-5 M incubated for 48 hrs by sulforhodamine B assay; in short: as §1
SF-268 = assay: Growth inhibition of human SF268 cells at 10^-5 M incubated for 48 hrs by sulforhodamine B assay; in short: as §1
OVCAR-3 = assay: Growth inhibition of human OVCAR3 cells at 10^-5 M incubated for 48 hrs by sulforhodamine B assay; in short: as §1
RXF 393 = assay: Growth inhibition of human RXF393 cells at 10^-5 M incubated for 48 hrs by sulforhodamine B assay; in short: as §1
SNB-75 = assay: Growth inhibition of human SNB75 cells at 10^-5 M incubated for 48 hrs by sulforhodamine B assay; in short: as §1
HCC 2998 = assay: Growth inhibition of human HCC2998 cells at 10^-5 M incubated for 48 hrs by sulforhodamine B assay; in short: as §1
MCF7 = assay: Growth inhibition of human MCF7 cells at 10^-5 M incubated for 48 hrs by sulforhodamine B assay; in short: as §1
NCI-H23 = assay: Growth inhibition of human NCI-H23 cells at 10^-5 M incubated for 48 hrs by sulforhodamine B assay; in short: as §1
RPMI-8226 = assay: Growth inhibition of human RPMI8226 cells at 10^-5 M incubated for 48 hrs by sulforhodamine B assay; in short: as §1
SN12C = assay: Growth inhibition of human SN12C cells at 10^-5 M incubated for 48 hrs by sulforhodamine B assay; in short: as §1
HOP-62 = assay: Growth inhibition of human HOP62 cells at 10^-5 M incubated for 48 hrs by sulforhodamine B assay; in short: as §1
SK-MEL-2 = assay: Growth inhibition of human SK-MEL-2 cells at 10^-5 M incubated for 48 hrs by sulforhodamine B assay; in short: as §1
OVCAR-5 = assay: Growth inhibition of human OVCAR5 cells at 10^-5 M incubated for 48 hrs by sulforhodamine B assay; in short: as §1
SW-620 = assay: Growth inhibition of human SW620 cells at 10^-5 M incubated for 48 hrs by sulforhodamine B assay; in short: as §2
SK-OV-3 = assay: Growth inhibition of human SKOV3 cells at 10^-5 M incubated for 48 hrs by sulforhodamine B assay; in short: as §1
NCI-H322M = assay: Growth inhibition of human NCI-H322M cells at 10^-5 M incubated for 48 hrs by sulforhodamine B assay; in short: as §1
EKVX = assay: Growth inhibition of human EKVX cells at 10^-5 M incubated for 48 hrs by sulforhodamine B assay; in short: as §1
LOX IMVI = assay: Growth inhibition of human LOXIMVI cells at 10^-5 M incubated for 48 hrs by sulforhodamine B assay; in short: as §1
TK-10 = assay: Growth inhibition of human TK10 cells at 10^-5 M incubated for 48 hrs by sulforhodamine B assay; in short: as §2
NCI-H460 = assay: Growth inhibition of human NCI-H460 cells at 10^-5 M incubated for 48 hrs by sulforhodamine B assay; in short: as §1
K562 = assay: Growth inhibition of human K562 cells at 10^-5 M incubated for 48 hrs by sulforhodamine B assay; in short: as §1
M14 = assay: Growth inhibition of human M14 cells at 10^-5 M incubated for 48 hrs by sulforhodamine B assay; in short: as §1
ACHN = assay: Growth inhibition of human ACHN cells at 10^-5 M incubated for 48 hrs by sulforhodamine B assay; in short: as §1
HCT-15 = assay: Growth inhibition of human HCT15 cells at 10^-5 M incubated for 48 hrs by sulforhodamine B assay; in short: as §1
OVCAR-4 = assay: Growth inhibition of human OVCAR4 cells at 10^-5 M incubated for 48 hrs by sulforhodamine B assay; in short: as §1
NCI-H522 = assay: Growth inhibition of human NCI-H522 cells at 10^-5 M incubated for 48 hrs by sulforhodamine B assay; in short: as §1
A498 = assay: Growth inhibition of human A498 cells at 10^-5 M incubated for 48 hrs by sulforhodamine B assay; in short: as §1
SR = assay: Growth inhibition of human SR cells at 10^-5 M incubated for 48 hrs by sulforhodamine B assay; in short: as §1
SF-295 = assay: Growth inhibition of human SF295 cells at 10^-5 M incubated for 48 hrs by sulforhodamine B assay; in short: as §1
NCI-H226 = assay: Growth inhibition of human NCI-H226 cells at 10^-5 M incubated for 48 hrs by sulforhodamine B assay; in short: as §1
SK-MEL-5 = assay: Growth inhibition of human SK-MEL-5 cells at 10^-5 M incubated for 48 hrs by sulforhodamine B assay; in short: as §1
DU-145 = assay: Growth inhibition of human DU145 cells at 10^-5 M incubated for 48 hrs by sulforhodamine B assay; in short: as §1
IGROV-1 = assay: Growth inhibition of human IGROV1 cells at 10^-5 M incubated for 48 hrs by sulforhodamine B assay; in short: as §1
SNB-19 = assay: Growth inhibition of human SNB19 cells at 10^-5 M incubated for 48 hrs by sulforhodamine B assay; in short: as §1
A549 = assay: Growth inhibition of human A549/ATCC cells at 10^-5 M incubated for 48 hrs by sulforhodamine B assay; in short: as §1
MOLT-4 = assay: Growth inhibition of human MOLT4 cells at 10^-5 M incubated for 48 hrs by sulforhodamine B assay; in short: as §1
KM12 = assay: Growth inhibition of human KM12 cells at 10^-5 M incubated for 48 hrs by sulforhodamine B assay; in short: as §1
CAKI-1 = assay: Growth inhibition of human Caki1 cells at 10^-5 M incubated for 48 hrs by sulforhodamine B assay; in short: as §1
HOP-92 = assay: Growth inhibition of human HOP92 cells at 10^-5 M incubated for 48 hrs by sulforhodamine B assay; in short: as §1
Hs-578T = assay: Growth inhibition of human Hs 578T cells at 10^-5 M incubated for 48 hrs by sulforhodamine B assay; in short: as §1
COLO 205 = assay: Growth inhibition of human COLO205 cells at 10^-5 M incubated for 48 hrs by sulforhodamine B assay; in short: as §1
U-251 = assay: Growth inhibition of human U251 cells at 10^-5 M incubated for 48 hrs by sulforhodamine B assay; in short: as §2
UACC-257 = assay: Growth inhibition of human UACC257 cells at 10^-5 M incubated for 48 hrs by sulforhodamine B assay; in short: as §2
T47D = assay: Growth inhibition of human T47D cells at 10^-5 M incubated for 48 hrs by sulforhodamine B assay; in short: as §2
PC-3 = assay: Growth inhibition of human PC3 cells at 10^-5 M incubated for 48 hrs by sulforhodamine B assay; in short: as §1
NCI/ADR-RES = assay: Growth inhibition of human NCI/ADR-RES cells at 10^-5 M incubated for 48 hrs by sulforhodamine B assay; in short: as §1
HL-60(TB) = assay: Growth inhibition of human HL-60(TB) cells at 10^-5 M incubated for 48 hrs by sulforhodamine B assay
In short: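 Run in the NCI59 cell-line one-dose screen, with each compound tested at a single concentration of 1 × 10−5 M.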

SK-MEL-28 = assay: Growth inhibition of human SK-MEL-28 cells at 10^-5 M incubated for 48 hrs by sulforhodamine B assay; in short: as §1
MDA-MB-435 = assay: Growth inhibition of human MDA-MB-435 cells at 10^-5 M incubated for 48 hrs by sulforhodamine B assay; in short: as §1
OVCAR-8 = assay: Growth inhibition of human OVCAR8 cells at 10^-5 M incubated for 48 hrs by sulforhodamine B assay; in short: as §1
786-0 = assay: Growth inhibition of human 786-0 cells at 10^-5 M incubated for 48 hrs by sulforhodamine B assay; in short: as §1
HT-29 = assay: Growth inhibition of human HT-29 cells at 10^-5 M incubated for 48 hrs by sulforhodamine B assay; in short: as §1
CCRF-CEM = assay: Growth inhibition of human CCRF-CEM cells at 10^-5 M incubated for 48 hrs by sulforhodamine B assay; in short: as §1
HCT-116 = assay: Growth inhibition of human HCT116 cells at 10^-5 M incubated for 48 hrs by sulforhodamine B assay; in short: as §1

Measured: growth inhibition (GI)

CC[C@H](C)C(=O)O[C@@H]1[C@H]2[C@@H](OC(=O)C(C)C)C(C)(C)[C@H](CC(=O)OC)[C@@]3(C)[C@H]4CC[C@]5(C)C(=CC(=O)O[C@H]5C5=CC(O)OC5=O)[C@@]14O[C@@]23O (stereo partly specified)
inactive: all assays above

CC[C@H](C)C(=O)O[C@@H]1[C@@H]2[C@@H](OC(=O)[C@@H](C)CC)[C@@]34O[C@]2(O)[C@@](C)([C@@H](CC(=O)OC)C1(C)C)[C@H]3CC[C@]1(C)C4=CC(=O)O[C@H]1C1=CC(O)OC1=O (stereo partly specified)
inactive: all assays above
